ChEMBL document CHEMBL4190301, “Isolation, Structure Elucidition, and Immunosuppressive Activity of Diterpenoids from Ligularia fischeri” (J Nat Prod, 2017)
The source made the active and inactive calls. The rule behind the calls is not given here.

Tests used:
HMy2.C1R [1] = experiment: […] in human HMy2.C1R cells at 2.5 to 40 uM after 48 hrs by SRB assay; format: functional, cell-based
Procedure, shortened: (§1)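 Human B lymphoblast HMy2.CIR cells were seeded in 96-well plates in medium with 5% FBS. After 24 h, a plate was TCA-fixed as time zero (T0). Cells were then exposed to DMSO or compound at 2.5–40 μM for 48 h, fixed with 10% TCA and stained with 0.4% SRB in 1% HOAc. Bound dye was solubilized in 10 mM Trizma base and read at 540 nm. Percentage growth was calculated from T0, control and treated absorbances; mean ± SD, n = 3.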

HMy2.C1R [2] = experiment: Immunosuppressive activity in human HMy2.C1R cells assessed as cell growth inhibition at 2.5 to 40 uM after 48 hrs by SRB assay; format: functional, cell-based; procedure, shortened: as §1
HMy2.C1R [3] = experiment: Immunosuppressive activity in human HMy2.C1R cells assessed as cell growth inhibition after 48 hrs by SRB assay
HMy2.C1R [4] = experiment: Immunosuppressive activity in human HMy2.C1R cells assessed as cell growth at 40 uM after 48 hrs by SRB assay relative to control; format: functional; procedure, shortened: as §1
HMy2.C1R [5] = experiment: Immunosuppressive activity in human HMy2.C1R cells assessed as cell growth at 20 uM after 48 hrs by SRB assay relative to control; format: functional; procedure, shortened: as §1
HMy2.C1R [6] = experiment: Immunosuppressive activity in human HMy2.C1R cells assessed as cell growth at 10 uM after 48 hrs by SRB assay relative to control; format: functional; procedure, shortened: as §1
HMy2.C1R [7] = experiment: Immunosuppressive activity in human HMy2.C1R cells assessed as cell growth at 5 uM after 48 hrs by SRB assay relative to control; format: functional; procedure, shortened: as §1
HMy2.C1R [8] = experiment: Immunosuppressive activity in human HMy2.C1R cells assessed as cell growth at 2.5 uM after 48 hrs by SRB assay relative to control; format: functional; procedure, shortened: as §1

## C[C@]12CCC[C@]3(COC1=O)[C@@H]2CC[C@@]12C[C@@H](CC[C@]13O)[C@](C)(O)C2
HMy2.C1R [1]
  Activity: Dose-dependent effect

## COc1cc(/C=C/C(=O)OC[C@@]2(O)C[C@@]34CC[C@@H]5C(C)(C)CCC[C@@]5(C(=O)O)[C@@H]3CC[C@@H]2C4)ccc1O
HMy2.C1R [2]
  inhibition: inactive

## C[C@]12CCC[C@]3(COC1=O)[C@@H]2C[C@H](O)[C@@]12C[C@@H](CC[C@]13O)[C@](C)(O)C2
HMy2.C1R [2]
  inhibition: inactive

## C=C1[C@H](O)CC[C@@H]2[C@@]3(C)CC[C@](C)(O)C[C@@H]3CC[C@@]12C
HMy2.C1R [1]
  Activity: Dose-dependent effect

## C[C@@]12CC[C@@H](O)[C@@](C)(C(=O)O)[C@H]1CC[C@@]13C[C@@H](CC[C@H]12)[C@@](O)(CO)C3
HMy2.C1R [2]
  inhibition: inactive

## CC1(C)CCC[C@]2(C)[C@@H]1CC[C@@]13C[C@@H](CC[C@H]12)[C@](C)(O)C3
HMy2.C1R [2]
  inhibition: inactive

## C[C@]12CCC[C@@]3(COC1=O)[C@@H]1[C@@H]4C[C@@H]5C[C@@]1(CC[C@@H]32)C[C@]5(C)O4
HMy2.C1R [2]
  inhibition: inactive

## CC1(C)CCC[C@]2(C=O)[C@@H]1CC[C@@]13C[C@@H](CC[C@H]12)[C@](C)(O)C3
HMy2.C1R [2]
  inhibition: inactive

## CC1(C)CCC[C@]2(C(=O)O)[C@@H]1CC[C@@]13C[C@@H](CC[C@H]12)[C@](C)(O)C3
HMy2.C1R [2]
  inhibition: inactive

## CC1(C)CCC[C@]2(C(=O)O)[C@@H]1CC[C@@]13C[C@@H](CC[C@H]12)[C@@](O)(CO)C3
HMy2.C1R [2]
  inhibition: inactive

## C[C@]12CCC[C@@]3(COC1=O)[C@@H]1CC[C@@H]4C[C@@]1(CC[C@@H]32)C[C@@]4(C)O
HMy2.C1R [3]
  IC50: 56.3 µM
HMy2.C1R [4]
  Ratio: 0.6
HMy2.C1R [5]
  Ratio: 0.683
HMy2.C1R [6]
  Ratio: 0.762
HMy2.C1R [7]
  Ratio: 0.809
HMy2.C1R [8]
  Ratio: 0.849

## C=C[C@](C)(O)CC[C@@H]1C(=C)CC[C@@H]2C(C)(C)C[C@@H](O)C[C@@]12C
HMy2.C1R [3]
  IC50: 31.4 µM
HMy2.C1R [4]
  Ratio: 0.39
HMy2.C1R [5]
  Ratio: 0.648
HMy2.C1R [6]
  Ratio: 0.761
HMy2.C1R [7]
  Ratio: 0.812
HMy2.C1R [8]
  Ratio: 0.934

## CC1(C)CCC[C@]2(C=O)[C@@H]1CC[C@@]13C[C@@H](CC[C@H]12)[C@@](O)(CO)C3
HMy2.C1R [3]
  IC50: 13.3 µM
HMy2.C1R [4]
  Ratio: 0.301
HMy2.C1R [5]
  Ratio: 0.455
HMy2.C1R [6]
  Ratio: 0.525
HMy2.C1R [7]
  Ratio: 0.685
HMy2.C1R [8]
  Ratio: 0.791
